eIF2B yeast act: eIF2B (yeast) activity modulation; S. cerevisiae eIF2B-epsilon R284H, GCN4-lacZ luminescence; inhibition, % at 25 µM (by protocol); actives 0.91% (n = 27,000); AID 688;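 active = mutant luminescence inhibited past about 50% while wild type luminescence and mutant growth stay under set limits, limit read from the data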
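Times: 16 h growth with compound at 30 °C, 90 min Beta-Glo step; Assay system: yeast eIF2B-epsilon R284H mutant carrying GCN4–beta-galactosidase fusion; Measure: % inhibition of reporter signal and growth versus controls; Dosing: one concentration, 25 µM, 0.25% DMSO; Buffer or medium: YPD yeast growth medium; Measured by: Beta-Glo luminescence plus absorbance at 595 nm.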
Each line names hits and unclear results; the compound was inactive in the other large screens. The full list was thinned out, with hits kept by preference.

Cc1ccc2c(c1)CNc1ccccc1O2	none
Cc1ccc(-n2nc(C)cc2NC(=O)COc2cc(C)cc3oc(=O)c4c(c23)CCC4)cc1	none
CN(C)Cc1ccccc1OC(=O)N(C)C	none
Cc1cccc(CN(C)C)c1OC(=O)N(C)C	none
CN(C=O)CP(=O)(O)CN(C)C=O	none
c1ccc2c(c1)CNc1ccccc1O2	eIF2B yeast act 57
OC1(c2ccccc2F)CC2CCC(C1)N2CCN1CCOCC1 (stereo not given)	none
Cc1cc(C)nc(-n2c(C)nc3cc(Cl)ccc3c2=O)c1	none
CCOC(=O)c1c(C)n(Cc2ccco2)c2c1cc(O)c1ccccc12	none
CN(C)C(=O)Oc1ccc(OC(=O)c2ccccc2)cc1	eIF2B yeast act 51
